{"source": "ChEMBL document CHEMBL2046311", "about": "“Design, synthesis, and molecular hybrids of caudatin and cinnamic acids as novel anti-hepatitis B virus agents” (Eur J Med Chem, 2012)", "key": {"Mus musculus [1]": {"test_system": "Mus musculus", "test": "Acute toxicity in Kunming mouse assessed as mortality at 1250 mg/kg, po administered as single dose measured up to 14 days", "type": "organism-based", "parameters": "dose 1250 mg/kg, route oral", "settings": "in vivo, 336 h"}, "Mus musculus [2]": {"test_system": "Mus musculus", "test": "Acute toxicity in Kunming mouse assessed as change in body weight at 250 mg/kg, po administered as single dose measured on day 14 (Rvb =28.5 g)", "type": "organism-based", "parameters": "dose 250 mg/kg, route oral", "settings": "in vivo"}, "Mus musculus [3]": {"test_system": "Mus musculus", "test": "Acute toxicity in Kunming mouse assessed as change in body weight at 1250 mg/kg, po administered as single dose measured on day 14 (Rvb =28.5 g)", "type": "organism-based", "parameters": "dose 1250 mg/kg, route oral", "settings": "in vivo"}, "[4]": {"test": "Cytotoxicity against human HepG2(2.2.15) cells assessed as cell viability at 10 uM after 72 hrs by MTT assay", "type": "cell-based", "settings": "hepg2 2.2.15, 72 h", "method_in_brief": "(§1)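 Cell viability measured by MTT under the 10 μM luciferase reporter treatment conditions, at 48 h and 72 h.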"}, "[5]": {"test": "Selectivity index, ratio of CC50 for human HepG2(2.2.15) cells to IC50 for Hepatitis B virus infected in human HepG2(2.2.15) cells assessed as inhibition of viral e antigen secretion", "type": "functional", "method_in_brief": "(§2)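 SI calculated as CC50 (MTT, HepG 2.2.15) divided by IC50 for the named read-out (HBV DNA by real-time PCR, or HBeAg or HBsAg secretion by ELISA), in the same cell line.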"}, "[6]": {"test": "Cytotoxicity against human HepG2(2.2.15) cells by modified-MTT assay", "type": "cell-based", "method_in_brief": "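HepG 2.2.15 cells in RPMI-1640 with 10% fetal calf serum at 37 °C, 5% CO2. Compounds in DMSO, final DMSO below 2.5 μL/mL. Viability read by modified MTT method. CC50 is the mean of at least two experiments.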"}, "Nucleic Acid [7]": {"test_system": "Nucleic Acid", "test": "Increase of enhancer 1 transcriptional activity in HBV infected in human HepG2(2.2.15) cells transfected with pGL3 at 10 uM after 3 days by luciferase reporter gene assay relative to mock-treated control", "type": "cell-based", "settings": "Hepatitis B virus", "method_in_brief": "(§3)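 HepG 2 cells transiently transfected by Lipofectamine 2000 with HBV promoter/enhancer firefly luciferase reporters in pGL3, with phRL-CMV Renilla luciferase as internal control. Cells split 24 h after transfection and cultured 3 days, then treated at 10 μM for 3 days. Dual-luciferase read-out in triplicate. Fold activity = treated/mock-treated activity.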"}, "Mus musculus [8]": {"test_system": "Mus musculus", "test": "Acute toxicity in Kunming mouse assessed as change in body weight at 50 mg/kg, po administered as single dose measured on day 14 (Rvb =28.5 g)", "type": "organism-based", "parameters": "dose 50 mg/kg, route oral", "settings": "in vivo"}, "Mus musculus [9]": {"test_system": "Mus musculus", "test": "Acute toxicity in Kunming mouse assessed as abnormality at 50 to 1250 mg/kg, po administered as single dose measured up to 14 days", "type": "organism-based", "parameters": "dose 50-1250 mg/kg, route oral", "settings": "in vivo, 336 h"}, "Mus musculus [10]": {"test_system": "Mus musculus", "test": "Acute toxicity in Kunming mouse assessed as mortality at 250 mg/kg, po administered as single dose measured up to 14 days", "type": "organism-based", "parameters": "dose 250 mg/kg, route oral", "settings": "in vivo, 336 h"}, "Mus musculus [11]": {"test_system": "Mus musculus", "test": "Acute toxicity in Kunming mouse assessed as change in body weight at 250 mg/kg, po administered as single dose measured on day 7 (Rvb =26.3 g)", "type": "organism-based", "parameters": "dose 250 mg/kg, route oral", "settings": "in vivo"}, "Mus musculus [12]": {"test_system": "Mus musculus", "test": "Acute toxicity in Kunming mouse assessed as change in body weight at 50 mg/kg, po administered as single dose measured on day 7 (Rvb =26.3 g)", "type": "organism-based", "parameters": "dose 50 mg/kg, route oral", "settings": "in vivo"}, "Hepatitis B virus [13]": {"test_system": "Hepatitis B virus", "test": "Antiviral activity against Hepatitis B virus infected in human HepG2(2.2.15) cells assessed as inhibition of viral DNA replication by PCR analysis", "type": "functional, organism-based", "method_in_brief": "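HepG 2.2.15 cells grown in RPMI-1640 with 10% fetal calf serum, […] and penicillin/streptomycin at 37 °C, 5% CO2. Compounds added in DMSO, kept below 2.5 μL/mL. HBV DNA quantified by SYBR Green real-time PCR with HBV-specific primers spanning 541–591 bp. IC50 values are means of at least two experiments.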"}, "Hepatitis B virus [14]": {"test_system": "Hepatitis B virus", "test": "Antiviral activity against Hepatitis B virus infected in human HepG2(2.2.15) cells assessed as inhibition of viral surface antigen secretion by ELISA", "type": "functional, organism-based", "method_in_brief": "(§4)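 HepG 2.2.15 cells in RPMI-1640 with 10% fetal calf serum at 37 °C, 5% CO2. Compounds dissolved in DMSO, culture DMSO below 2.5 μL/mL. Secreted HBeAg and HBsAg measured by ELISA. IC50 values are means of at least two experiments.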"}, "[15]": {"test": "Selectivity index, ratio of CC50 for human HepG2(2.2.15) cells to IC50 for Hepatitis B virus infected in human HepG2(2.2.15) cells assessed as inhibition of viral DNA replication", "type": "functional", "method_in_brief": "as §2"}, "Nucleic Acid [16]": {"test_system": "Nucleic Acid", "test": "Inhibition of X promoter transcriptional activity in HBV infected in human HepG2(2.2.15) cells transfected with pGL3 at 10 uM after 3 days by luciferase reporter gene assay relative to mock-treated control", "type": "cell-based", "settings": "Hepatitis B virus", "method_in_brief": "as §3"}, "[17]": {"test": "Selectivity index, ratio of CC50 for human HepG2(2.2.15) cells to IC50 for Hepatitis B virus infected in human HepG2(2.2.15) cells assessed as inhibition of viral surface antigen secretion", "type": "functional", "method_in_brief": "as §2"}, "Hepatitis B virus [18]": {"test_system": "Hepatitis B virus", "test": "Antiviral activity against Hepatitis B virus infected in human HepG2(2.2.15) cells assessed as inhibition of viral e antigen secretion by ELISA", "type": "functional, organism-based", "method_in_brief": "as §4"}, "Mus musculus [19]": {"test_system": "Mus musculus", "test": "Acute toxicity in po dosed Kunming mouse", "type": "organism-based", "settings": "in vivo"}, "Mus musculus [20]": {"test_system": "Mus musculus", "test": "Acute toxicity in Kunming mouse assessed as change in body weight at 1250 mg/kg, po administered as single dose measured on day 7 (Rvb =26.3 g)", "type": "organism-based", "parameters": "dose 1250 mg/kg, route oral", "settings": "in vivo"}, "[21]": {"test": "Cytotoxicity against human HepG2(2.2.15) cells assessed as cell viability at 10 uM after 48 hrs by MTT assay", "type": "cell-based", "settings": "hepg2 2.2.15, 48 h", "method_in_brief": "as §1"}, "Mus musculus [22]": {"test_system": "Mus musculus", "test": "Acute toxicity in Kunming mouse assessed as mortality at 50 mg/kg, po administered as single dose measured up to 14 days", "type": "organism-based", "parameters": "dose 50 mg/kg, route oral", "settings": "in vivo, 336 h"}}, "data": [{"smiles": "COc1cc(/C=C/C(=O)O[C@H]2CC[C@@]3(C)C(=CC[C@]4(O)[C@@H]3C[C@@H](OC(=O)/C=C(\\C)C(C)C)[C@@]3(C)[C@]4(O)CC[C@@]3(O)C(C)=O)C2)cc(OC)c1OC", "values": [{"measurement": "Activity", "setting": "Mus musculus [1]", "result": "Non-toxic"}, {"measurement": "Activity", "setting": "Mus musculus [2]", "result": 29.8, "unit": "%"}, {"measurement": "Activity", "setting": "Mus musculus [3]", "result": 28.8, "unit": "%"}, {"measurement": "Activity", "setting": "[4]", "result": 85.6, "unit": "%"}, {"measurement": "Ratio CC50/IC50", "setting": "[5]", "result": ">330"}, {"measurement": "CC50", "setting": "[6]", "result": "> 1820", "unit": "µM"}, {"measurement": "fold change (FC)", "setting": "Nucleic Acid [7]", "result": 9.4}, {"measurement": "Activity", "setting": "Mus musculus [8]", "result": 28.9, "unit": "%"}, {"measurement": "Activity", "setting": "Mus musculus [9]", "result": "Non-toxic"}, {"measurement": "Activity", "setting": "Mus musculus [10]", "result": "Non-toxic"}, {"measurement": "Activity", "setting": "Mus musculus [11]", "result": 27.3, "unit": "%"}, {"measurement": "Activity", "setting": "Mus musculus [12]", "result": 26.7, "unit": "%"}, {"measurement": "IC50", "setting": "Hepatitis B virus [13]", "result": 2.44, "unit": "µM"}, {"measurement": "IC50", "setting": "Hepatitis B virus [14]", "result": 5.52, "unit": "µM"}, {"measurement": "Ratio CC50/IC50", "setting": "[15]", "result": ">746.6"}, {"measurement": "fold change (FC)", "setting": "Nucleic Acid [16]", "result": 5.6}, {"measurement": "Ratio CC50/IC50", "setting": "[17]", "result": ">330"}, {"measurement": "IC50", "setting": "Hepatitis B virus [18]", "result": 5.52, "unit": "µM"}, {"measurement": "LD50", "setting": "Mus musculus [19]", "result": 1250, "unit": "mg/kg"}, {"measurement": "Activity", "setting": "Mus musculus [20]", "result": 26.5, "unit": "%"}, {"measurement": "Activity", "setting": "[21]", "result": 97.4, "unit": "%"}, {"measurement": "Activity", "setting": "Mus musculus [22]", "result": "Non-toxic"}]}, {"smiles": "CC(=O)[C@]1(O)CC[C@@]2(O)[C@]1(C)[C@H](OC(=O)/C=C(\\C)C(C)C)C[C@@H]1[C@@]3(C)CC[C@H](OC(=O)/C=C/c4cccc([N+](=O)[O-])c4)CC3=CC[C@]12O", "values": [{"measurement": "Ratio CC50/IC50", "setting": "[5]", "result": ">7.7"}, {"measurement": "CC50", "setting": "[6]", "result": "> 1590", "unit": "µM"}, {"measurement": "IC50", "setting": "Hepatitis B virus [13]", "result": 56.7, "unit": "µM"}, {"measurement": "IC50", "setting": "Hepatitis B virus [14]", "result": 50.3, "unit": "µM"}, {"measurement": "Ratio CC50/IC50", "setting": "[15]", "result": ">28.1"}, {"measurement": "Ratio CC50/IC50", "setting": "[17]", "result": ">31.7"}, {"measurement": "IC50", "setting": "Hepatitis B virus [18]", "result": 207, "unit": "µM"}]}]}
